Legend:
[1] = folding enthalpy; higher = less favourable; fluorescence melt of hairpins on a sequencing array, two-state fit; settings: sodium 0.088 M
How it was run: (§1)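 Library hairpins on a sequenced MiSeq flow cell carried annealed Cy3 and quencher oligos, and their Cy3 fluorescence was imaged in 50 mM Na-HEPES pH 8.0 with 25 mM NaCl, in 2.5 °C steps up to 60 °C. Signals were normalised to Cy3 before quenching and to control constructs. Melting temperature and folding enthalpy were obtained from bootstrapped two-state fits, combined by inverse-variance weighting across four replicates, and the fitted temperatures were then raised by 9.35 °C to match UV melts.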

[2] = melting temperature; fluorescence melt of hairpins on a sequencing array, two-state fit, raised by 9.35 °C to match UV melts; settings: sodium 0.088 M
How it was run: as §1

| Sequence | folding enthalpy [1] | Tm [2] |
| --- | --- | --- |
| GATCGTCATACGATC ((((((...)))))) | -33.8 kcal/mol | 57.5 °C |
| GATCGTCCCAACGATC ((((((....)))))) | -40.2 kcal/mol | 55.6 °C |
| GATCGTCCCCACGATC ((((((....)))))) | -41.8 kcal/mol | 53.9 °C |
| GATCGTCCGCACGATC ((((((....)))))) | -39.6 kcal/mol | 54.4 °C |
| GATCGTCCGTACGATC ((((((....)))))) | -47.3 kcal/mol | 54.9 °C |
| GATCGTCGATACGATC ((((((....)))))) | -38.5 kcal/mol | 54.7 °C |
| GATCGTCGGAACGATC ((((((....)))))) | -27.3 kcal/mol | 52.7 °C |
| GATCGTCGGGACGATC ((((((....)))))) | -41.3 kcal/mol | 61.7 °C |
| GATCGTCTAACGATC ((((((...)))))) | -38.7 kcal/mol | 55.6 °C |
| GATCGTCTGTACGATC ((((((....)))))) | -38.3 kcal/mol | 55.7 °C |
| GATCGTCTTTACGATC ((((((....)))))) | -34.3 kcal/mol | 55.2 °C |
| GATCGTGAATACGATC ((((((....)))))) | -35 kcal/mol | 61.7 °C |
| GATCGTGATACGATC ((((((...)))))) | -35.9 kcal/mol | 57.2 °C |
| GATCGTGCATACGATC ((((((....)))))) | -37.7 kcal/mol | 60.5 °C |
| GATCGTGCCACGATC ((((((...)))))) | -35.8 kcal/mol | 57.8 °C |
| GATCGTGCCTACGATC ((((((....)))))) | -34.3 kcal/mol | 57.4 °C |
| GATCGTGCGGACGATC ((((((....)))))) | -38.6 kcal/mol | 54.4 °C |
| GATCGTGGAAACACAATC (((.(((....))).))) | -17.6 kcal/mol | 34.3 °C |

| Sequence | folding enthalpy [1] | Tm [2] |
| --- | --- | --- |
| GATCGTGGAAACACGACC (.(((((....))))).) | -13.3 kcal/mol | 41.7 °C |
| GATCGTGGAAACACGGTC ((.((((....)))).)) | -29.1 kcal/mol | 52.7 °C |
| GATCGTGGAAACGCGATC (((((.(....).))))) | -39.9 kcal/mol | 55.6 °C |
| GATCGTGGCAACGATC ((((((....)))))) | -32.8 kcal/mol | 67.6 °C |
| GATCGTGGGACGATC ((((((...)))))) | -30 kcal/mol | 53.8 °C |
| GATCGTGGTAACGATC ((((((....)))))) | -39.2 kcal/mol | 66.1 °C |
| GATCGTGGTGACGATC ((((((....)))))) | -39.1 kcal/mol | 57.6 °C |
| GATCGTGTAAACGATC ((((((....)))))) | -42.2 kcal/mol | 66.5 °C |
| GATCGTGTACACGATC ((((((....)))))) | -51.3 kcal/mol | 63.6 °C |
| GATCGTGTCAACGATC ((((((....)))))) | -39 kcal/mol | 67.6 °C |
| GATCGTTCCAACGATC ((((((....)))))) | -39.5 kcal/mol | 58.6 °C |
| GATCGTTCGCACGATC ((((((....)))))) | -38 kcal/mol | 54.2 °C |
| GATCGTTGAAACGATC ((((((....)))))) | -39.2 kcal/mol | 54.8 °C |
| GATCGTTGACACGATC ((((((....)))))) | -38.3 kcal/mol | 52.6 °C |
| GATCGTTGGCACGATC ((((((....)))))) | -32.1 kcal/mol | 52.5 °C |
| GATCGTTTGAACGATC ((((((....)))))) | -29.1 kcal/mol | 54.2 °C |
| GATCTAAAAATAGATC ((((((....)))))) | -10.6 kcal/mol | 28.2 °C |
| GATCTAAACTTAGATC ((((((....)))))) | -37 kcal/mol | 42.2 °C |
